These results are taken from ChEMBL document CHEMBL1817591, “Novel benzofuroxan derivatives against multidrug-resistant Staphylococcus aureus strains: design using Topliss' decision tree, synthesis and biological assay” (2011).

Converted amounts (≈) assume the structure as drawn.

Test [1] concerns Staphylococcus aureus. The test can be described thus: Antibacterial activity against multidrug-resistant Staphylococcus aureus 3SP/R33 after 18 hrs by serial broth microdilution method. It counts as functional. As to conditions: 3SP/R33, 18 h. Summed up: (§1)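 Two-stage broth microdilution MIC in Tryptic Soy Broth, run in triplicate. Phase I used two-fold serial dilutions from DMSO/TSB 1:10 v/v stocks, with ampicillin and vancomycin as controls. The inoculum was 0.5 McFarland, diluted in saline and TSB. […] Phase II diluted a stock at twice the Phase I MIC across 11 columns.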

Test [2] deals with Staphylococcus aureus. The test can be described thus: Antibacterial activity against vancomycin-intermediate Staphylococcus aureus VISA3 at 2 times MIC of multidrug-resistant Staphylococcus aureus 3SP/R33 after 18 hrs by serial broth microdilution method. The test is classed as functional. As to conditions: VISA3, 18 h. Put shortly:
as §1

On to `O=C(N/N=C/c1ccc2c(c1)no[n+]2[O-])c1ccc(Cl)cc1Cl`, for which the MIC in test [1] came to 15 µg/mL (≈ 42.7 µM); in test [2], 17.7 µg/mL.

With `O=C(N/N=C/c1ccc2c(c1)no[n+]2[O-])c1ccc([N+](=O)[O-])c(C(F)(F)F)c1`, the MIC in test [1] stood at 7.5 µg/mL (≈ 19 µM); in test [2] it was 11.4 µg/mL.

With `O=C(N/N=C/c1ccc2c(c1)no[n+]2[O-])c1ccc(Cl)cc1`, the minimal inhibitory concentration (MIC) came to 10 µg/mL (≈ 31.6 µM) in test [1] and 15.3 µg/mL in test [2].

`O=C(N/N=C/c1ccc2c(c1)no[n+]2[O-])c1ccc(Cl)c(Cl)c1`: the MIC worked out at 7.5 µg/mL (≈ 21.4 µM) in test [1] and 11.8 µg/mL in test [2].

On to `O=C(N/N=C/c1ccc2c(c1)no[n+]2[O-])c1ccc(Br)cc1`, for which the MIC stood at 10 µg/mL (≈ 27.7 µM) in test [1] and 18 µg/mL in test [2].

As for `O=C(N/N=C/c1ccc2c(c1)no[n+]2[O-])c1ccc(C(F)(F)F)cc1`, the values for the minimum inhibitory concentration (MIC) in test [1] and in test [2] were 10 µg/mL (≈ 28.6 µM) and 13.1 µg/mL, respectively.

Turning to `O=C(N/N=C/c1ccc2c(c1)no[n+]2[O-])c1ccccc1`, the figures for the minimum inhibitory concentration (MIC) in test [1] and in test [2] were 10 µg/mL (≈ 35.4 µM) and 16.2 µg/mL, respectively.

For the compound `O=C(N/N=C/c1ccc2c(c1)no[n+]2[O-])c1ccc([N+](=O)[O-])cc1`, the figures for the MIC in test [1] and in test [2] were 15 µg/mL (≈ 45.8 µM) and 21.9 µg/mL, respectively.
